# RAD52 inh = RAD52 (human) annealing inhibition; AID 651710; 360,000 compounds, 0.46% hits; recombinant RAD52 DNA annealing, FRET fluorescence; P43351; inhibition, % at 18.7 µM;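 active = every replicate showing at least 50% inhibition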
# Target sequence (P43351 whole entry, looked up): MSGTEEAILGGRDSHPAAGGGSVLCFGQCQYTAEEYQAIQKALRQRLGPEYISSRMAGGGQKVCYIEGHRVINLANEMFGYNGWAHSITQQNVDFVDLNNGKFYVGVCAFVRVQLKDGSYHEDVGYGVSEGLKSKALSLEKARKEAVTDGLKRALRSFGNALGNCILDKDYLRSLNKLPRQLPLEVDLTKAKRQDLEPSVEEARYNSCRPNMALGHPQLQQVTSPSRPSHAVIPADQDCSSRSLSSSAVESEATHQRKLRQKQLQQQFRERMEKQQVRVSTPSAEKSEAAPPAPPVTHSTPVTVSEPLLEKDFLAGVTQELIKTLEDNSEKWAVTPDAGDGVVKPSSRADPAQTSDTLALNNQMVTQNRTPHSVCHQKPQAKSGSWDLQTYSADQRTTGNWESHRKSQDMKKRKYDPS
# PAX8 reporter = inhibitors of PAX8 transcriptional activity in RMG-I cells; 360,000 compounds, 1.2% hits; inhibition, % at 12.6 µM; RMG-I TPO-luciferase reporter, SteadyGlo, 24 h;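 active = mean replicate inhibition at least 60% with every replicate also reaching 60%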;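 also: luciferase light reporting Pax8 driven TPO promoter activity; plate controls were median of neutral control wells for no effect and mitoxantrone controls for full effect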
# RAD54 inh = inhibitors of human RAD54 branch migration; RAD54 Holliday junction branch migration, FAM/BHQ fluorescence; inhibition, % at 10.4 µM; 360,000 compounds, 0.14% hits; AID 602329;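 active = mean normalized replicate activity at least 40 and at least half of replicates scoring 40 or more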;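 also: 0% = median of neutral control wells and 100% = median of positive control wells; inhibitors cause a drop in the FAM fluorescence signal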
# FN deposition inh = fibronectin deposition inhibition; AH1F fibroblasts, Alexa488-fibronectin deposition fluorescence, overnight; inhibition, % at 12.6 µM; 350,000 compounds, 0.086% hits; AID 743247;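 active = mean inhibition across replicates of 30% or more, regardless of how many single replicates reach that level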;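 also: positive control wells lacked labelled fibronectin entirely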
#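 Assay system: AH1F fibroblast monolayer, labelled fibronectin deposition. Amount: 10000 cells per well. Also added: labelled fibronectin 24 nM. Compound: single-point pinned compound. Incubation: cell attachment 1 h, compound and FN exposure overnight. Detection: fluorescence after three HBSS washes, excitation 485 nm, emission 525 nm. Read-out: inhibition of fibronectin deposition signal.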
# Numbers without * were called inactive; i = inactive; x = no result shown; ! = not active in a repeat. Shown are actives, neighbours in structure and some others; about 1.3% of the full set was active somewhere.
SMILES,RAD52 inh,PAX8 reporter,RAD54 inh,FN deposition inh
C#CCOCCOCCOCCNc1nc(N2CCN(C(=O)[C@H](CCCCN)n3cc([C@@H](N)CC(N)=O)nn3)CC2)nc(N2CCN(C(=O)[C@H](CCCCN)n3cc([C@@H](N)CC(N)=O)nn3)CC2)n1,61.3*,-9.3,-21.1,-2.7
CCc1cccc(NC(=O)C(NC(=O)C2CCCCC2)C(C)C)c1 (centres undefined),-1.9,2.6,x,-16.7
CC(C)C#Cc1ccc([C@@H]2[C@@H](C#N)N(C(=O)c3cccc(F)c3)[C@H]2CO)cc1,3.7,6.3,0.4,-20.4
Cc1ccccc1-c1ccc(C2[C@@H]3CN(S(=O)(=O)c4ccccc4C)C[C@H]2N3)cc1 (some centres undefined),72.1*!,9.9,x,3.7
Cc1cc(C)cc(NC(=O)CCC(=O)Nc2cc(C)on2)c1,x,x,-5.9,x
COc1ccc2c3c(n(C)c2c1)[C@@H](CO)N(C(=O)C1CCC1)CC31CCN(Cc2cccc(F)c2)CC1,10.5,35.2,x,x
COc1ccc(NC(=O)Nc2cccc3c2O[C@H](CN(C)Cc2ccc(C(=O)O)cc2)[C@@H](C)CN([C@H](C)CO)C3=O)cc1,5.0,x,9.9,-0.8
COc1ccc(CN(C)C[C@H]2OCCCC[C@@H](C)Oc3ccc(NC(=O)Nc4ccc(C(F)(F)F)cc4)cc3C(=O)N([C@H](C)CO)C[C@H]2C)cc1,31.9,40.5,-8.8,x
Cc1cccc(S(=O)(=O)N2CCCCN3[C@H](CO)[C@@H](c4ccc(-c5ccccc5)cc4)[C@H]3C2)c1,52.5*,22.4,0.2,x
C[C@@H]1CCCCO[C@@H](CN(C)S(=O)(=O)c2ccc(Cl)cc2)[C@@H](C)CN([C@H](C)CO)C(=O)c2cc(NS(=O)(=O)c3ccc(Cl)cc3)ccc2O1,x,-32.2,-8.6,5.2
C[C@H]1CCCCO[C@H](CN(C)C(=O)Nc2ccc(F)cc2)[C@@H](C)CN([C@@H](C)CO)C(=O)c2cc(NS(=O)(=O)c3ccc(F)cc3)ccc2O1,x,66.9*,2.1,2.3
NC1=C(Cl)C(=O)c2ccc(S(N)(=O)=O)cc2C1=O,25.1,120.9*,2.0,31.4*
Cc1c(-c2nc(N)nc(Nc3ccc(F)cc3)n2)oc2ccccc12,x,x,4.0,x
Cc1cc(NCCCn2ccnc2)n2nc(C)c(-c3ccc(Cl)cc3)c2n1,x,x,15.7,x
COc1ccc(NC(=O)c2cc([N+](=O)[O-])ccc2O)cc1,-0.5,100.2*,x,x
Cc1ccc(NC(=O)c2ncn(CCCN3CCN(c4ccccn4)CC3)n2)cc1C,-10.8,5.0,-14.1,-3.8
COc1ccc(NC(=O)N2C[C@@H]3N[C@H](C2)C3c2ccc(-c3cccc(OC)c3)cc2)cc1 (some centres undefined),54.2*!,0.5,x,5.8
CCOC(=O)c1ccc(NC(=O)c2c(NC(=O)CCC(=O)O)sc3c2CCCCC3)cc1,-51.1,-13.9,x,x
COc1ccc(NC(=O)Nc2ccc3c(c2)CC(=O)N([C@@H](C)CO)C[C@@H](C)[C@H](CN(C)Cc2ccc(Oc4ccccc4)cc2)O3)cc1,45.2,70.3*,-6.3,x
Cc1nc2sccn2c(=O)c1CCN1CCC(=C(c2ccc(F)cc2)c2ccc(F)cc2)CC1,-7.8,11.0,1.5,-1.7
C[C@@H]1CCCCO[C@H](CN(C)Cc2ccc(C(F)(F)F)cc2)[C@@H](C)CN([C@@H](C)CO)C(=O)c2cc(NC(=O)c3ccccc3)ccc2O1,-26.1,90.8*,-0.2,x
C[C@H](CO)N1C[C@H](C)[C@@H](CN(C)Cc2ccc(Cl)c(Cl)c2)OCCCC[C@H](C)Oc2ccc(NS(=O)(=O)c3cccs3)cc2C1=O,16.4,71.1*,-0.7,-4.6
O=C(CCC(=O)c1cccs1)NCc1ccc(F)cc1,x,-10.0,-5.7,3.4
CN1CCN(C(=O)C[C@@H]2C[C@@H]3c4cc(NC(=O)c5cccnc5)ccc4O[C@@H]3[C@@H](CO)O2)CC1,x,-7.4,-17.2,-0.2
C[C@@H]1CCCCO[C@@H](CN(C)Cc2ccncc2)[C@H](C)CN([C@@H](C)CO)C(=O)c2cc(NC(=O)Nc3ccc(C(F)(F)F)cc3)ccc2O1,25.5,93.4*,-12.0,x
SMILES,RAD52 inh,PAX8 reporter,RAD54 inh,FN deposition inh
CC(C)OCCCNC(=O)c1cc2c(=O)n(C)c3ccccc3c2n1C,-13.9,-22.8,3.2,0.4
C[C@@H]1CN([C@H](C)CO)C(=O)CCCn2cc(nn2)CO[C@@H]1CN(C)C(=O)NC1CCCC1,x,x,x,1.3
Cn1cccc1-c1cc(C(=O)N/N=C/c2cc(Br)ccc2O)[nH]n1,-22.5,74.4*,-0.1,11.9
C=C(CC)C(=O)c1ccc(OCC(=O)O)c(Cl)c1Cl,-6.7,80.8*,9.6,6.6
COc1ccc(-c2ccc3c(c2)[C@@H]2[C@@H](CCN2C(=O)C2CC2)[C@@H](CO)N3C)cc1,68.3*,8.7,10.0,6.6
COc1cccc(NC(=O)Nc2ccc3c(c2)C(=O)N(C)C[C@H](OC)[C@H](C)CN(C)[C@H](C)CO3)c1,88.5*,-4.3,-0.1,0.5
CCN(CC)c1ccc(/C=N/N2CCN(c3ccccc3OC)CC2)cc1,-90.5,-18.4,-6.7,5.6
O=C(Nc1ccc(F)cc1)N1[C@@H]2CNC[C@H]1C2c1ccc(-c2ccccc2)cc1 (some centres undefined),54.9*!,-18.0,x,-3.3
Cc1ccc(S(=O)(=O)CCC(=O)Nc2nc(-c3ccncc3)cs2)cc1,-21.3,20.0,-1.3,-2.7
CCSCCc1nnc(NC(=O)Nc2cccc(C(F)(F)F)c2)s1,-4.8,105.8*,x,1.1
C[C@@H]1CCCCO[C@@H](CN(C)S(=O)(=O)c2ccc(F)cc2)[C@@H](C)CN([C@@H](C)CO)C(=O)c2cc(NS(=O)(=O)c3ccc(Cl)cc3)ccc2O1,12.5,42.5,-8.3,-8.2
COCCc1ncc(CN2CCC(C(=O)Nc3ccc(-n4cccn4)cc3)CC2)cn1,-10.8,-10.2,-2.5,x
COc1ccc(S(=O)(=O)Nc2ccc3c(c2)C(=O)N([C@@H](C)CO)C[C@H](C)[C@@H](CN(C)C(=O)Nc2ccc(F)cc2)OCCCC[C@H](C)O3)cc1,16.6,84.7*,-3.5,x
CN(C)CC(=O)N1CCCCN2[C@H](CO)[C@H](c3ccc(/C=C/c4ccccc4)cc3)[C@@H]2C1,55.3*,-17.5,16.4,x
COc1ccc(-c2cc(C(F)(F)F)n3nc(C(=O)N4CCN5CCCC5C4)cc3n2)cc1OC (centres undefined),-8.0,7.7,11.2,-0.9
CCCCCCCC[n+]1cccc2c3ccccc3ccc21,39.0,81.5*,x,4.7
Cc1cc(C)c2c(NC(N)=S)n[nH]c2n1,-14.6,6.8,3.0,x
COc1ccc(CC(N)c2csc(NC(=O)Nc3ccccc3Oc3ccccc3)n2)cc1 (centres undefined),77.0*,3.3,-8.9,-5.5
C[C@H](CO)N1C[C@H](C)[C@@H](CN(C)Cc2ccc(Oc3ccccc3)cc2)Oc2ccc(NC(=O)NC3CCCCC3)cc2CC1=O,32.7,41.6,3.8,8.8
O=C(N/N=C/c1ccc(O)cc1)c1[nH]c2ccc(Br)cc2c1-c1ccccc1,-11.5,96.2*,x,-16.0
COc1ccc(S(=O)(=O)N(C)C[C@@H]2OCCCC[C@H](C)Oc3ccc(NS(=O)(=O)c4ccc(Cl)cc4)cc3C(=O)N([C@@H](C)CO)C[C@@H]2C)cc1,-43.3,63.7*,x,0.0
C[C@H](CO)N1C[C@H](C)[C@@H](CN(C)S(=O)(=O)c2ccc(Cl)cc2)Oc2c(NC(=O)c3nc4ccccc4s3)cccc2C1=O,-0.6,72.5*,-11.1,-12.6
